Shown are actives, neighbours in structure and some others; about 9.4% of the full set was active somewhere.
Beta apoptosis = beta cell apoptosis inhibition. INS-1E cytokine-induced death, ATP luminescence, 48 h; percent of positive-control rescue, neutral wells zero. actives 0.8% (n = 300,000). protection from apoptosis, % (no concentration beside the values);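 active = Every replicate reaches about 75%, or at least half do and their mean reaches it too, limit read from the data; inconclusive = At least half of replicates reach the limit but their mean does not; inactive = Under half of replicates reach the limit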;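 also: 0% = cytokine-treated negative control wells and 100% = positive control rescue; higher means more ATP so stronger rescue from cytokine killing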
T cruzi inh = T. cruzi replication inhibition | T. cruzi beta-gal in NIH3T3, luminescence, 90 h | inhibition, % (no concentration beside the values) | actives 1.4% (n = 300,000) | AID 1885;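 active = mean inhibition across valid replicates above about 55%, limit read from the data; inconclusive = mean below that limit but half or more replicates reach it; inactive = mean below it, under half of replicates reach it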;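 also: signal also drops with host cell toxicity which is not excluded here; 0% = plate median of DMSO wells and 100% = zero luminescence signal; higher percent means less beta-gal luminescence so fewer parasites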
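Assay system: NIH/3T3 fibroblasts plus reporter T. cruzi. Amount: NIH/3T3 cells, 5,000 per well. Buffer or medium: DMEM, 2% fetal bovine serum. Doses: compound pinned at 50 nL/well, DMSO. Schedule: ≥90 h infection period, 3 h prior cell attachment. Signal: luminescent β-galactosidase signal after 60 min lysis. Read-out: parasite load inhibition, %.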
SKKanGAS inh = blocks kanamycin growth of S. pyogenes SKKanGAS strain; actives 1.3% (n = 300,000); BacTiter-Glo, 6 h; AID 1662; inhibition, % at 7.5 µM;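 active = mean replicate score, as percent of positive control median, at least 50; inconclusive = mean below 50 but one replicate at or above 50; inactive = mean and every replicate below 50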;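 also: strain carries kanamycin resistance gene driven by streptokinase promoter and grows in 40 µg/ml kanamycin; loss of luminescence reflects streptokinase promoter inhibition or plain growth inhibition; 0% = median of DMSO wells and 100% = positive control at its reference dose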
Mdm2-MdmX inh = disrupts the human Mdm2-MdmX interaction; inhibition, % at 8 µM; actives 3% (n = 330,000); SaOS-2 split-luciferase Mdm2/MdmX complementation, luminescence; O15151+Q00987;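 active = inhibition of at least 50% at 8 µM in the primary screen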
Target sequence (O15151 whole entry, looked up): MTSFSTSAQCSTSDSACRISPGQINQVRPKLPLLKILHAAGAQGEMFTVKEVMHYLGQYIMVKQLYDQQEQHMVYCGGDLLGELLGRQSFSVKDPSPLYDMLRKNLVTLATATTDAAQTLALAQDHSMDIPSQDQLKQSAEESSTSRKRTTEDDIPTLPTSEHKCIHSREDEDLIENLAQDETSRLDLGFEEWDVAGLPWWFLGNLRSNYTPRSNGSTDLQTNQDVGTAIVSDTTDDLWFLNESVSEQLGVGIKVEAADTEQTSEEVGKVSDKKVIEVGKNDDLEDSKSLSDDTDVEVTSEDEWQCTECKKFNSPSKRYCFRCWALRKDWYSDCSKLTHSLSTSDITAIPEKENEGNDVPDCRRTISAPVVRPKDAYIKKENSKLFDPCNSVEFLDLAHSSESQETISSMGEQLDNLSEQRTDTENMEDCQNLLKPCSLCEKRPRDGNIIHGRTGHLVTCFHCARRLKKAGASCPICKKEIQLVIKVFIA
Target sequence (Q00987 whole entry, looked up): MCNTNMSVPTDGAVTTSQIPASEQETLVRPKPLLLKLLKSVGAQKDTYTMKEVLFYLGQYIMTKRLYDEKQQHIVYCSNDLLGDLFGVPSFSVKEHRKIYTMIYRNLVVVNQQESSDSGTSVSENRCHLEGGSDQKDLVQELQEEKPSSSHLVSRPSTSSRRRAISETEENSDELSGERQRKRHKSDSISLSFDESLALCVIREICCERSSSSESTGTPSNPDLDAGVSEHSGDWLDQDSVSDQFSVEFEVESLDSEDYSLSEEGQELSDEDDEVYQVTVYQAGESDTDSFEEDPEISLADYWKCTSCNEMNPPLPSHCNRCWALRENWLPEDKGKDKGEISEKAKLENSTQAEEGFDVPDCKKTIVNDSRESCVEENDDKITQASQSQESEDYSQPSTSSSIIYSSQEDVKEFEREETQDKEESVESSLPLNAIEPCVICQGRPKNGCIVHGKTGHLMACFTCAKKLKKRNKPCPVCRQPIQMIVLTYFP
Lmaj promast = Leishmania major promastigote growth inhibition | inhibition, % at 10 µM | Leishmania major promastigotes, resazurin fluorescence viability | actives 9% (n = 200,000); in the data active = inhibition above about 50%;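 also: promastigotes grown with compound for 44 hours at 28 °C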
CSC inhib = blocks cancer stem cells; cancer stem cell-like cells viability, luminescence; inhibition, % at 7.5 µM; actives 1.1% (n = 300,000); in the data active = inhibition above about 75%; inconclusive = no clear call, values can overlap the other calls; tested in HMLE shEcad cells
Mdm2 MdmX conf = human Mdm2/MdmX binding inhibition, confirmed; shares compounds with Mdm2-MdmX inh; luminescent assay; inhibition, % at 8 µM; actives 55% (n = 10,000); AID 489028; in the data active = inhibition above about 40%
FLuc counter = inhibits full-length luciferase, flagging false Mdm2/MdmX hits; actives 77% (n = 6,200); shares compounds with Mdm2-MdmX inh; inhibition, % at 8 µM; SaOS-2 full-length luciferase counterscreen, luminescence; AID 504607;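 active = mean inhibition at 8 µM reaching about 37%, which flags the compound as non-specific, limit read from the data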;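 also: p53-null SaOS-2 cells with luciferase driven by a doxycycline-inducible promoter; compound on cells about two nights before reading with doxycycline added after day one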
Starred values were filed as active, the others as inactive; ? = inconclusive; . = not tested or not shown; + = active, no number.

SMILES | Beta apoptosis | T cruzi inh | SKKanGAS inh | Mdm2-MdmX inh | Lmaj promast | CSC inhib | Mdm2 MdmX conf | FLuc counter
N/C(=C\C(=O)c1cc(Cl)ccc1O)C(Cl)(Cl)Cl | 12 | 53 | -10 | 95* | . | 85* | 57* | 54*
Cc1oc(-c2ccccc2)cc1C(=O)Nc1ccccc1 | 7 | 12 | 11 | 8 | 0 | 5 | . | .
CC1=CC(C)(C)Nc2ccc(OC(=O)C(C)N3C(=O)c4ccccc4C3=O)cc21 (centres undefined) | -24 | -12 | -5 | 56* | 101* | 20 | 22 | .
CC(C)C[C@H](CO)Nc1nc(Nc2cccc(Cl)c2)c2ncn(C(C)C)c2n1 | 4 | 52 | 25 | 75* | . | -8 | 65* | 58*
CCOc1ccc(N(CC(=O)Nc2ccccc2C)S(=O)(=O)c2c(C)noc2C)cc1 | . | -29 | 2 | 56* | 38 | 65 | 57* | 57*
O=Cc1ccccc1OCCOc1ccccc1C=O | 20 | -25 | 5 | 51* | 72* | 53 | 43* | 91*
CCN(CC)CCNc1cc(C)nc2c1C(=O)C(=O)C=C2N1CCCCC1 | -7 | 60* | 27 | 65* | 101* | 54 | 67* | 29
Cc1cccn2c(=O)nc(SCC(=O)N3N=C(c4cccs4)CC3c3ccc(F)cc3)nc12 (centres undefined) | . | 67* | 25 | 51* | . | . | 51* | 71*
Cc1ccccc1NC(=O)CSc1ccc(-c2ccccn2)nn1 | -4 | 5 | -5 | 1 | . | 4 | . | .
Nc1c(Cl)cc(-c2csc(N3CCCC3c3nc4cc(Cl)c(N5CCCCC5)cc4n3CCCO)n2)cc1Cl (centres undefined) | 0 | 8 | 15 | 85* | . | -5 | 22 | .
COc1ccc(S(=O)(=O)Nc2ccc(O)c(Sc3ncn[nH]3)c2)cc1 | -1 | 12 | -3 | 7 | -2 | 8 | . | .
COc1cc(OC)c(C(=O)O/N=C(\N)c2ccccc2)cc1OC | 2 | 28 | -5 | 57* | . | -13 | 4 | .
O=C(CCl)NC1CCCc2ccccc21 (centres undefined) | 6 | -13 | -5 | 58* | 7 | 4 | 20 | .
CCc1cc2c(C)ccc(C)c2nc1SCC(=O)Nc1c[nH]c(=O)[nH]c1=O | 10 | 7 | -1 | 56* | -4 | 24 | 24 | .
COc1ccccc1Nc1ncnc2c1c(C)c(C)n2CCO | -4 | 7 | -3 | 24 | . | -3 | . | .
COc1cc(/C=N/NC(=O)c2cncc(Br)c2)cc([N+](=O)[O-])c1O | -3 | -5 | 108* | 56* | . | 11 | 50* | 48*
CC(C)c1ccc(C2C3=C(CC(C)(C)CC3=O)NC3=C2C(=O)c2ccccc23)cc1 (centres undefined) | 13 | 58* | 24 | 73* | 89* | 36 | 26 | .
O=C(CCl)Nc1cccc(Oc2ccccc2)c1 | -8 | 56* | 13 | 94* | 98* | -8 | 21 | .
CCNC(=S)Nc1cccc(F)c1C | -12 | -15 | -2 | 3 | -7 | -15 | . | .
O=C(COC(=O)C1(c2ccccc2)CC1)NNC(=O)c1ccccc1 | -3 | -3 | -1 | -8 | . | -16 | . | .
COc1cc(C#Cc2c(-c3cncn3C)n(C)c3ccc(-c4cnc(OC)nc4)cc23)cc(OC)c1 | 25 | . | . | 66* | . | ? | 39 | 63*
CCOc1cc(/C=N/NC(N)=O)cc(Br)c1OCc1ccccc1 | 2 | -11 | -6 | 23 | . | 13 | . | .
CSCCC(NC(=O)c1cc(C(C)(C)C)oc1C)C(=O)O (centres undefined) | -1 | 12 | -1 | -10 | -3 | -7 | . | .
C=CCn1c(O)c(N=NC(=S)Nc2ccccc2F)c2cc(S(=O)(=O)N3CCOCC3)ccc21 | 28 | 58* | 18 | 64* | -1 | -14 | 44* | 50*
O=C(N/N=C/c1c(Cl)[nH]c2ccccc12)c1ccc2c(c1)OCCO2 | 0 | 3 | -3 | -4 | . | 11 | . | .
SMILES | Beta apoptosis | T cruzi inh | SKKanGAS inh | Mdm2-MdmX inh | Lmaj promast | CSC inhib | Mdm2 MdmX conf | FLuc counter
O=C(Nc1ccc(Cl)c(S(=O)(=O)N2CCOCC2)c1)c1ccc(OCC2CCCO2)cc1 (centres undefined) | 4 | -27 | -14 | 75* | 15 | -1 | 65* | 60*
CN1C(=O)/C(=C/c2cc(N=Nc3ccccc3)ccc2O)SC1=S | 4 | -4 | 34 | 92* | -19 | + | 47* | 53*
CCOc1ccc(NC(=O)NNC(=O)c2cc3ccccc3cc2O)cc1 | -9 | 3 | -3 | 27 | . | -3 | . | .
CCCCn1c(N)c(N(CCOC)C(=O)c2cccc(S(=O)(=O)N(CC)c3ccccc3)c2)c(=O)[nH]c1=O | -4 | -11 | -4 | 27 | . | -8 | . | .
O=C(CSc1ccc(F)cc1)NC12CC3CC(CC(C3)C1)C2 | 6 | 4 | 23 | 9 | 20 | 1 | . | .
COc1ccc(CN2CCN(C(=O)C3CCN(S(=O)(=O)c4cccs4)CC3)CC2)c(OC)c1OC | -1 | -1 | -6 | 25 | 5 | -2 | . | .
CC(C)CN1CN(Cc2ccccc2)CNC1=S | -6 | -14 | -12 | -12 | -6 | 2 | . | .
COc1ccc(C(=O)O/N=C(\N)c2cccc(C)c2)cc1OC | 6 | 16 | -5 | 96* | . | -2 | 50* | 137*
COc1ccccc1N1CCN(C2CCCN(C(=O)c3ccccn3)C2)CC1 (centres undefined) | 3 | -14 | -3 | 14 | . | 8 | . | .
CC(C)c1nnc(SCC(=O)N2CCc3ccccc32)n1N | -8 | -7 | 4 | -19 | 0 | -7 | . | .
Cc1cc(C(=O)CSc2ccc(F)cc2)cc(C)c1OC(=S)N(C)C | -3 | 26 | 2 | 58* | 24 | . | 84* | 107*
COC(=O)N1C(=O)[C@@](c2ccccc2)(C(C)C)N1C(=O)OC | 0 | -12 | 7 | 55* | . | 16 | 31 | .
COc1ccc(OCc2cc(C(=O)N(Cc3nccn3C)C(C)C)no2)c2ccccc12 | -4 | 18 | 3 | -16 | . | -5 | . | .
Cc1cccc(C)c1NC(=O)CN(C)S(=O)(=O)c1ccc(-c2ccc(=O)[nH]n2)s1 | 3 | 0 | 5 | -14 | . | 7 | . | .
O=c1c2ccccc2nc(/C=C/c2cccc([N+](=O)[O-])c2)n1CCCO | -7 | 5 | 9 | 43 | 21 | -5 | . | .
CCN(CC)S(=O)(=O)c1ccc(N2CC(C(=O)NCCc3c[nH]c4ccccc34)CC2=O)cc1 (centres undefined) | . | . | . | 0 | . | . | . | .
O=C(NCCN1CCOCC1)C1CCCN(S(=O)(=O)c2ccc(F)cc2)C1 (centres undefined) | -5 | 1 | -1 | 9 | . | -16 | . | .
Cc1nc([N+](=O)[O-])c(Br)n1CC(=O)c1ccc2ccccc2c1 | . | 23 | -2 | 87* | 100* | ? | 23 | .

Compound activity: PubChem, several laboratories
